# The list is not random: actives were taken first. Their share in the collection is about 3.4%.
# TMEM16A inh = TMEM16A chloride channel inhibitors, primary screen, cell-based, HTS; AID 588511, 2011; hit rate 1.2% among 310,000; HEK293 TMEM16A/YFP iodide influx fluorescence, ionomycin; normalized B-score (activity score, 25-100; higher = stronger inhibition) at 10 µM; Anoctamin-1 (Mus musculus), Q8BHY3;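 active means ratio plate-corrected score three or more library SD toward inhibition, starting fluorescence score within five deviations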;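 further: score derived from kinetic fluorescence span divided by baseline fluorescence per well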
# Target sequence (Q8BHY3 whole entry, looked up): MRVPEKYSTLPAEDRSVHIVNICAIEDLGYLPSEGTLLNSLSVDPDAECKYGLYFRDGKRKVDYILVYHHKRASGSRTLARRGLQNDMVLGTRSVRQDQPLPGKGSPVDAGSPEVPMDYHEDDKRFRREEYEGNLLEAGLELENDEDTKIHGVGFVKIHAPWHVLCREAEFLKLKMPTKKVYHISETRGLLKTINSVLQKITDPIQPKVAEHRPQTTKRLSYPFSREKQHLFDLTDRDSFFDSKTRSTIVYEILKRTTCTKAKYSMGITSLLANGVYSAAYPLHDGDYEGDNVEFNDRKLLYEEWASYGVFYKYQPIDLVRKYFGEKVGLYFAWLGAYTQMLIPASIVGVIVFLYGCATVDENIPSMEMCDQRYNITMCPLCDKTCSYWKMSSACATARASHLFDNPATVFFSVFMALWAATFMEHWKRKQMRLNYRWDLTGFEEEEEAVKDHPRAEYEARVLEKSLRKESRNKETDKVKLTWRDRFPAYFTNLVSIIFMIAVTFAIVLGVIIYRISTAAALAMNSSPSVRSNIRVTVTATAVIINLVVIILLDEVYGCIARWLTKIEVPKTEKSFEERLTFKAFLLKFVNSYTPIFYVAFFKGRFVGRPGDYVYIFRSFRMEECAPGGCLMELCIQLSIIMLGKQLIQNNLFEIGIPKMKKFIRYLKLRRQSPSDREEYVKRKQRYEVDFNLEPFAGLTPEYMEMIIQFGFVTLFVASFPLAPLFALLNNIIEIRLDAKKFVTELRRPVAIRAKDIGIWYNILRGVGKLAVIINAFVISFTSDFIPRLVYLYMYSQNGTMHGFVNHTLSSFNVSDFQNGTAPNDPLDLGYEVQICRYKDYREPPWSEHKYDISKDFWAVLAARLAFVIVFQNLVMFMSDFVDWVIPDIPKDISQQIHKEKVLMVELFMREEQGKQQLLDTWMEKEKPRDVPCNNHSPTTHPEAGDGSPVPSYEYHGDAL
# ANO1 activ = TMEM16A chloride channel activators or potentiators, primary screen, cell-based, HTS; B-score at 10 µM; HEK293 TMEM16A/YFP-H148Q/I152L, iodide quench fluorescence; active compounds read low; hit rate 0.3% among 340,000; Anoctamin-1 (Mus musculus), Q8BHY3;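 active means fluorescence-ratio B-score plate-corrected deviation score at least 3 library SD below zero, with starting fluorescence score within 5 deviations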;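 further: channel opened by trigger with iodide after compound preincubation; score built on the fluorescence ratio of max minus min over baseline; more negative score means more quench and so TMEM16A activation or potentiation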
# IMP-1 inhibitor = IMP-1 metallo-beta-lactamase inhibitors, primary screen, biochemical, epi-absorbance readout, Pseudomonas aeruginosa enzyme | purified IMP-1, nitrocefin hydrolysis, epi-absorbance fluorescence | metallo-beta-lactamase IMP-1 (Pseudomonas aeruginosa) | hit rate 0.45% among 290,000 | inhibition, % at 5.6 µM | AID 1556, 2009;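 active means inhibition above the mean plus 3 SD of all compounds in the same screening run, cut at about 4.5% in these data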;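 further: 0% = IMP-1 with DMSO and 100% = DMSO wells lacking enzyme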
#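 System – purified recombinant IMP-1 beta-lactamase · Input – IMP-1 dispensed at 0.2 nM · Timing – 15 min preincubation plus 25 min reaction at 25 °C · Signal – Epi-absorbance fluorescence, 480 nm excitation, 530 nm emission · Measure – percent IMP-1 inhibition derived from blank-referenced optical density · Controls – Enzyme-plus-DMSO low control, enzyme-free DMSO high control · Replication – singlicate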
# VIM-2 inh = VIM-2 metallo-beta-lactamase inhibitors, primary screen, biochemical, epi-absorbance readout, Pseudomonas aeruginosa enzyme; purified VIM-2, nitrocefin hydrolysis, epi-absorbance fluorescence; inhibition, % at 5.6 µM; hit rate 0.89% among 290,000; AID 1527, 2009;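 active means inhibition above the mean of all tested compounds plus 3 SD, cutoff set per screening run, cut at about 7.5% in these data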;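 further: red hydrolysis product quenches plate fluorescence so inhibitors raise well fluorescence; 0% = enzyme with DMSO and 100% = DMSO without enzyme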
# CHT allo act = CHT positive allosteric modulators, primary screen, cell-based, membrane potential dye, choline EC20; High affinity choline transporter 1 (Homo sapiens), Q9GZV3; CHT-expressing cells; active compounds read high; LV-AA mutant CHT in HEK293 cells; B-score at 10 µM; hit rate 0.49% among 310,000;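 active means initial fluorescence not abnormally high and integrated response B-score, plate-corrected, over 3 SD above library mean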
# CHT block = inhibitors of human choline transporter CHT | High affinity choline transporter 1 (Homo sapiens), Q9GZV3 | CHT-expressing cells, membrane potential dye, choline response; active compounds read low | B-score at 10 µM | hit rate 0.86% among 310,000 | AID 488975, 2010;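 active means B-score over 3 SD under the library average, and starting fluorescence ratio not unusually high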;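 further: choline stimulus applied at its EC90 after an EC20 pre-addition; B-score computed on integrated fluorescence ratio after choline addition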
# CHT block conf = CHT inhibitors, confirmation, cell-based, membrane potential dye, duplicate | CHT-expressing cells, choline membrane potential dye; LV-to-AA substituted CHT, HEK293 cells | CHT activity remaining % of control (active compounds read low), % at 10 µM | shares compounds with CHT block | hit rate 70% among 2,400;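 active means choline transporter activity left, mean of duplicates at 10 µM, below buffer-only control mean minus 3 SD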;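 further: depolarization triggered by choline at its EC90 following an EC20 pre-addition; 0% = hemicholinium-3 full block and 100% = buffer-only control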
# HEK293 CHT ctr = membrane potential effects in parental HEK293, counter-screen for CHT inhibitor project, cell-based, membrane potential dye | shares compounds with CHT block | choline response; active = decrease or increase beyond buffer ±3SD | membrane potential ratio readout (active if shifted either direction beyond buffer ±3SD; no single direction) at 10 µM | hit rate 4% among 2,400 | AID 493222, 2011;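 further: parental cells lack the transporter so any hit is non-specific; ratio is peak minus trough fluorescence over baseline after EC90 choline challenge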
# * hit, by the source's call; i = inactive; / = not tested or not shown.
SMILES,TMEM16A inh,ANO1 activ,IMP-1 inhibitor,VIM-2 inh,CHT allo act,CHT block,CHT block conf,HEK293 CHT ctr
COc1ccc(Br)cc1/C=N/NC(=O)CN1CCN(Cc2ccccc2)CC1,i,i,-2,1,i,i,/,/
CCOC(=O)c1cc(NC(=O)CNCC(c2ccccc2)N(C)C)cc(C(=O)OCC)c1 (configuration not stated),i,i,2,3,i,-6.8*,33%*,2.2*
Cc1ccc(NC(=O)C2CCN(S(=O)(=O)c3ccc4c(c3)OCCO4)CC2)nc1,i,i,/,/,i,i,/,/
Cc1c(Cl)cccc1NC(=O)CCN1C(=O)C2CC=CCC2C1=O (configuration not stated),i,i,-3,-4,i,i,/,/
NS(=O)(=O)c1cccc(NC(=O)CSc2nnc(C3CC3)n2Cc2ccccc2)c1,i,i,-2,0,i,-5.9*,i,i
COc1ccc(-n2ncc3c2CC(C)(C)CC3NC(=O)CN2CCOC2=O)cc1 (configuration not stated),i,i,-1,-1,i,i,/,/
c1ccc(NCc2nc3ccccc3n2CCOc2ccccc2)cc1,i,i,-4,-2,i,i,/,/
CC(=O)CCc1ccc(OCC(=O)Nc2cccc(S(=O)(=O)N(C)c3ccccc3)c2)cc1,/,i,/,/,/,/,/,/
Cc1c(C)n(CC(O)CN2CCOCC2)c2ccccc12 (configuration not stated),i,i,-2,-2,i,i,/,/
Cn1ccnc1Sc1ccc(C=O)cc1[N+](=O)[O-],i,i,-4,-4,i,-6.3*,i,i
COc1ccc(CCNC(=O)COC(=O)c2cc(=O)[nH]c3ccccc23)cc1,/,i,/,/,/,/,/,/
COc1cc2ccccc2cc1C(=O)OCC(=O)N(CC(C)C)c1c(N)n(Cc2ccccc2)c(=O)[nH]c1=O,i,i,/,/,i,i,/,/
CS(=O)(=O)Nc1ccccc1C(=O)NCCSc1ccccc1,i,i,0,0,i,-6.5*,71%*,i
COC(=O)COc1ccc(S(=O)(=O)N2CCN(c3ccccc3F)CC2)cc1,i,i,1,-3,i,-5.2*,i,i
Cc1c(CCC(=O)NCCCn2ccnc2)c(=O)oc2c(C)c3occ(C(C)(C)C)c3cc12,i,i,1,8.1*,i,-5.5*,29%*,i
CCN1CCC(Nc2ccnc3cc(Cl)ccc23)CC1,i,i,-1,2,i,-6.6*,i,4.2*
CCOC(=O)C1(CCc2ccccc2)CCN(Cc2ccc(O)cc2)CC1,i,i,-3,-1,i,i,/,/
CCc1ccc(N=c2c([N+](=O)[O-])nn(-c3ccc4c(c3)OCCO4)n2O)cc1,i,i,1,-1,i,-6.3*,69%*,i
COc1ccc(/C=C2/SC(=S)N(NS(=O)(=O)c3ccccc3)C2=O)cc1,i,i,-1,-3,i,-4.9*,45%*,i
O=C(NC(=S)NC1CCCC1)c1ccccc1,i,i,-2,-1,i,i,/,/

# Bioassay records as filed in PubChem.
